In ChEMBL document CHEMBL3994616, “Rational design, synthesis, and evaluation of novel 2,4-Chloro- and Hydroxy-Substituted diphenyl Benzofuro[3,2-b]Pyridines: Non-intercalative catalytic topoisomerase I and II dual inhibitor” (Eur J Med Chem, 2017):
Where a name gives a salt, the structure may show the parent alone. Calls of active or inactive are those of the source. The calls are words filed in the database; no cut-off is given here.

Tests used:
HCT-15 [1] = assay: Antiproliferative activity against human HCT15 cells after 72 hrs by CCK8 assay; type: functional, cell-based; conditions: HCT-15, 72 h
Summary of the method: (§1)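 Cells seeded at 2-4 x 10⁴ per well, cultured overnight in medium with 10% FBS at 37 °C, 5% CO₂, then serum-starved 4 h. Graded compound concentrations added for 72 h, CCK-8 added for a further 4 h, absorbance read at 450 nm. IC50 from a four-parameter logistic fit. Results come from three experiments, each in triplicate.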

HeLa = assay: Antiproliferative activity against human HeLa cells after 72 hrs by CCK8 assay; type: functional, cell-based
T47D = assay: Antiproliferative activity against human T47D cells after 72 hrs by CCK8 assay; type: functional, cell-based; summary of the method: as §1
[2] = target: DNA topoisomerase 2-alpha (Homo sapiens) (UniProt P11388); assay: Inhibition of human recombinant topoisomerase-2alpha-mediated relaxation of supercoiled pBR322 DNA at 100 uM after 30 mins by ethidium bromide staining based agarose gel electrophoresis method relative to control
[3] = target: DNA topoisomerase 2-alpha (Homo sapiens) (UniProt P11388); assay: Poison activity at human recombinant topoisomerase 2 alpha assessed as stabilization of enzyme-DNA cleavable complex by measuring formation of linear DNA at 100 to 500 uM using supercoiled pBR322 DNA after 30 mins by ethidium bromide staining based agarose gel electrophoresis method
Summary of the method: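 250 ng supercoiled pBR322 preincubated with 3 units human topo II for 10 min in topo II relaxation buffer. Compound then added at 100 or 500 µM and incubated 30 min more at 37 °C. SDS stop, proteinase K 0.25 mg/mL at 45 °C for 30 min. Run on 1% agarose with EtBr at 30 V for 6 h, linear DNA band scored.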

HCT-15 [4] = assay: Induction of apoptosis in human HCT15 cells assessed as decrease in Bcl2 level after 24 hrs by Western blot method; type: functional, cell-based
Summary of the method: (§2)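 HCT15 cells grown to 80% confluency, then treated 24 h at […]. Lysis buffer: Tris/NaCl/1% Triton X-100 with protease inhibitors. 60 µg protein run on 12% SDS-PAGE and transferred to PVDF. Blocked in 5% milk/TBST, primary antibodies 1:1000 for 2-3 h, HRP anti-rabbit 1:2000 for 2 h, ECL detection.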

HCT-15 [5] = assay: Induction of apoptosis in human HCT15 cells assessed as increase in Bax level after 24 hrs by Western blot method; type: functional, cell-based; summary of the method: as §2
HCT-15 [6] = assay: Induction of DNA damage in human HCT15 cells assessed as comet tail formation at 30 uM after 24 hrs using SYBRGreen stain by electrophoresis based fluorescence microscopic method (reference value: 3 +/- 1.1%); type: functional
Bos taurus [7] = organism: Bos taurus; assay: Induction of calf thymus DNA intercalation assessed as inhibition of ethidium bromide binding to DNA up to 40 uM after 30 mins by fluorescence assay
Summary of the method: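 Calf thymus DNA ([…]) premixed with EtBr ([…]) in 10 mM Tris, pH 7.2, for 30 min at room temperature. Compound added at increasing concentrations […], with 1% DMSO final in all wells including control. Incubated 30 min more with shaking. Fluorescence excited at 471 nm, emission collected 500-700 nm.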

[8] = target: DNA topoisomerase 2-alpha (Homo sapiens) (UniProt P11388); assay: Poison activity at human recombinant topoisomerase 2 in human HCT15 cells assessed as […] at 50 uM after 2 hrs by Western blot method; type: cell-based
HCT-15 [9] = assay: Induction of apoptosis in human HCT15 cells assessed as increase in cleaved PARP level after 24 hrs by Western blot method; type: functional, cell-based; summary of the method: as §2
HCT-15 [10] = assay: Induction of DNA damage in human HCT15 cells assessed as increase in gammaH2AX level at 30 uM after 24 hrs by Western blot method; type: functional, cell-based
Summary of the method: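 HCT15 cells exposed to 30 µM for 24 h, then lysed. 60 µg protein per sample run on 12% SDS-PAGE, and γ-H2AX detected by western blot.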

[11] = target: T1, Topoisomerase I/II (Homo sapiens) (UniProt P11387+P11388); assay: Inhibition of topoisomerase-1/topoisomerase-2 in human HCT15 cell nuclear extract at 50 uM preincubated for 24 hrs followed by supercoiled pBR322 DNA addition measured after 20 mins by ethidium bromide staining based agarose gel electrophoresis method relative to control; type: protein assay
Summary of the method: (§3)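 HCT15 cells treated 24 h at 25, 50 or 100 µM, then nuclear fractions prepared. Nuclear extract incubated with 100 ng pBR322 at 37 °C to read relaxation by endogenous topo I/II. Products run on 1.0% agarose at 50 V for 50 min in TAE, EtBr-stained, UV-visualized. Inhibition percent averaged over three experiments.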

[12] = target: T1, Topoisomerase I/II (Homo sapiens); assay: Inhibition of topoisomerase-1/topoisomerase-2 in human HCT15 cell nuclear extract at 25 uM preincubated for 24 hrs followed by supercoiled pBR322 DNA addition measured after 20 mins by ethidium bromide staining based agarose gel electrophoresis method relative to control; type: protein assay; summary of the method: as §3
[13] = target: T1, Topoisomerase I/II (Homo sapiens); assay: Inhibition of topoisomerase-1/topoisomerase-2 in human HCT15 cell nuclear extract preincubated for 24 hrs followed by supercoiled pBR322 DNA addition measured after 20 mins by ethidium bromide staining based agarose gel electrophoresis method; type: protein assay; summary of the method: as §3
[14] = target: DNA topoisomerase 2-alpha (Homo sapiens) (UniProt P11388); assay: Inhibition of human topoisomerase-2 alpha-mediated kinetoplast DNA decatenation after 30 mins by ethidium bromide staining based agarose gel electrophoresis
Summary of the method: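 75 ng kDNA in 50 mM Tris-HCl pH 8.0, 120 mM KCl, 10 mM MgCl₂, 0.5 mM DTT, 0.5 mM ATP, 30 µg/mL BSA. Compound added at 250 or 500 µM final, reaction started with 3 units topo II, 10 µL, 30 min at 37 °C. Stopped with SDS/ficoll/dye, proteinase K 0.25 mg/mL for 30 min. Run on 1.2% agarose containing EtBr.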

[15] = target: T1, Topoisomerase I/II (Homo sapiens); assay: Inhibition of topoisomerase-1/topoisomerase-2 in human HCT15 cell nuclear extract at 100 uM preincubated for 24 hrs followed by supercoiled pBR322 DNA addition measured after 20 mins by ethidium bromide staining based agarose gel electrophoresis method relative to control; type: protein assay; summary of the method: as §3
HCT-15 [16] = assay: Potency index, ratio of etoposide IC50 to compound IC50 for human HCT15 cells; type: functional
HCT-15 [17] = assay: Potency index, ratio of camptothecin IC50 to compound IC50 for human HCT15 cells; type: functional
HCT-15 [18] = assay: Potency index, ratio of adriamycin IC50 to compound IC50 for human HCT15 cells; type: functional
Bos taurus [19] = organism: Bos taurus; assay: Induction of calf thymus DNA intercalation assessed as inhibition of ethidium bromide binding to DNA after 30 mins by fluorescence assay
Summary of the method: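 Calf thymus DNA ([…]) premixed with EtBr ([…]) in 10 mM Tris buffer pH 7.2, 30 min at room temperature with shaking. Compound then added at increasing concentrations […], final DMSO 1% (vehicle for untreated control), further 30 min at room temperature. EtBr fluorescence read at 471 nm excitation, emission spectrum collected 500–700 nm.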

[20] = target: DNA topoisomerase 2-alpha (Homo sapiens) (UniProt P11388); conditions: 250 uM
HCT-15 [21] = assay: Induction of DNA damage in human HCT15 cells assessed as comet tail formation at 10 uM after 24 hrs using SYBRGreen stain by electrophoresis based fluorescence microscopic method (reference value: 3 +/- 1.1%); type: functional

T1 sequence (P11387 whole entry, looked up): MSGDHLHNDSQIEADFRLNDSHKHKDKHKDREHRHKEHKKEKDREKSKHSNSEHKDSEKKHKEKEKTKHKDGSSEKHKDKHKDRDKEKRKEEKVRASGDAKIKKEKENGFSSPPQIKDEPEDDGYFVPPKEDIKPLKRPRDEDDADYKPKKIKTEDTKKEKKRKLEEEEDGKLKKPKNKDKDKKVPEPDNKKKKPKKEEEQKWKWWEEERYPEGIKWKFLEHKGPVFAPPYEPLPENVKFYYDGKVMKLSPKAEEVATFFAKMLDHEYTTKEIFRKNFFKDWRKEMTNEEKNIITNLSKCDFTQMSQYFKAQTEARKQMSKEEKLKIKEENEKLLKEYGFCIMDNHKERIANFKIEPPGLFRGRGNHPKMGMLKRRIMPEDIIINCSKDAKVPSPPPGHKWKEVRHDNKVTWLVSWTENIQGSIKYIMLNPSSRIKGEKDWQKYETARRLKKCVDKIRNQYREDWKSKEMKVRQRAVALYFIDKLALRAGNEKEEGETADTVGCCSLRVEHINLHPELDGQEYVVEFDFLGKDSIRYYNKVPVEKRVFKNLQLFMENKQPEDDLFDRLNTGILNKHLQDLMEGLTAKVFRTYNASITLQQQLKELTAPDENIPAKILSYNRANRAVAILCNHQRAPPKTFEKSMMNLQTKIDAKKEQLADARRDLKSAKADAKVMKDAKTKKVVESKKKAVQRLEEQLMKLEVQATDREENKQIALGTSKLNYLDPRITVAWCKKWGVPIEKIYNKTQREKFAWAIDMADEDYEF
T1 sequence (P11388 whole entry, looked up): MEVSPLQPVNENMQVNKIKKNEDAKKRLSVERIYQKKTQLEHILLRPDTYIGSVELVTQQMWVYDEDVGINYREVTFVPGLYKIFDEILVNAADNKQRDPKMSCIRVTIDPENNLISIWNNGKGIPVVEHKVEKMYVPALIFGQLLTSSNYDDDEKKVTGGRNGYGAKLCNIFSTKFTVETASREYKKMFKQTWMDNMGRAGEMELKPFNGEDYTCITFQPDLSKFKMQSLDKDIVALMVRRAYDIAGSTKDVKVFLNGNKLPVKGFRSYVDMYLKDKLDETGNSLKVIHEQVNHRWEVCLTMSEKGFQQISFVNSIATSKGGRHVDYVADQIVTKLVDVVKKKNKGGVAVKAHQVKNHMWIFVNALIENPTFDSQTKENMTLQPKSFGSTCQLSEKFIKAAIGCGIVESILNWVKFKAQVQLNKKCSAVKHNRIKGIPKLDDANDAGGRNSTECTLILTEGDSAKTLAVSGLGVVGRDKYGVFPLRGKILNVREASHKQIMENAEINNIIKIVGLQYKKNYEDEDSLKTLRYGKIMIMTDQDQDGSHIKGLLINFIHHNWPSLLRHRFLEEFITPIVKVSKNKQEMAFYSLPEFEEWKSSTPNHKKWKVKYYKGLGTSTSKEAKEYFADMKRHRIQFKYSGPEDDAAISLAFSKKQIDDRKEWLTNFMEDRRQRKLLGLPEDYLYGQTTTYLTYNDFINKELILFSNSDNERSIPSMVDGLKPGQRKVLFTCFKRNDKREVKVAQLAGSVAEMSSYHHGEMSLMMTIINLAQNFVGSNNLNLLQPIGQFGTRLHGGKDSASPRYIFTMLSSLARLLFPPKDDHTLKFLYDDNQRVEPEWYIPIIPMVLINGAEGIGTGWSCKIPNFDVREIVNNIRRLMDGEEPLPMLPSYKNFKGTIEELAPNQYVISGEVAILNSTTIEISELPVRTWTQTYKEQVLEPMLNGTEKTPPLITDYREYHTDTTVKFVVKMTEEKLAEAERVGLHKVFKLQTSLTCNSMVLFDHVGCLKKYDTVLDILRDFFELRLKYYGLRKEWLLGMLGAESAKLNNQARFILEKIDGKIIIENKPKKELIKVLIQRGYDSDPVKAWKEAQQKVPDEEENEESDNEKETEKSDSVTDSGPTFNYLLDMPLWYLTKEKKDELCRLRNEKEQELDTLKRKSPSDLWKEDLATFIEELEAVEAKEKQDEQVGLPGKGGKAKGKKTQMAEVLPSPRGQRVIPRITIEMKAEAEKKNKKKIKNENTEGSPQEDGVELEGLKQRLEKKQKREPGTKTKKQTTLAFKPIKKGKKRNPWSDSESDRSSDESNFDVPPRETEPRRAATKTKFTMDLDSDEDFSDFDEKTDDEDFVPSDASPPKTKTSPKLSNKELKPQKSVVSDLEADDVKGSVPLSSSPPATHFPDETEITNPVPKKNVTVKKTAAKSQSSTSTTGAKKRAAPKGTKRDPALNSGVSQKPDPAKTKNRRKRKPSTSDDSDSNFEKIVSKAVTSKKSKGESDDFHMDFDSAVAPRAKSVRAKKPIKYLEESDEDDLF
Sequence of DNA topoisomerase 2-alpha (Homo sapiens) (P11388 whole entry): as the sequence (P11388 whole entry, looked up) above

Compound	IC50 (HCT-15 [1]) [µM]	IC50 (HeLa) [µM]	IC50 (T47D) [µM]	inhibition [2]	further results
Oc1ccc(-c2cc(-c3ccc(Cl)cc3)c3oc4ccccc4c3n2)cc1	21.3	11.8	11.6	65.6%	
Oc1ccc(-c2cc(-c3ccc(Cl)cc3)nc3c2oc2ccccc23)cc1	0.2	4.3	5.9	100%	Activity [3]: inactive; Activity (HCT-15 [4]): Dose-dependent effect; Activity (HCT-15 [5]): Dose-dependent effect; Activity (HCT-15 [6]): 6.3%; inhibition (Bos taurus [7]): inactive; Activity [8]: inactive; Activity (HCT-15 [9]): Dose-dependent effect; Activity (HCT-15 [10]): inactive; inhibition [11]: 45.5%; inhibition [12]: 38.2%; inhibition [13]: Dose-dependent effect; inhibition [14]: Dose-dependent effect; inhibition [15]: 58.4%
Oc1ccc(-c2cc(-c3cccc(Cl)c3)c3oc4ccccc4c3n2)cc1	5.9	> 50	> 50	4.9%	
Oc1cccc(-c2cc(-c3cccc(Cl)c3)nc3c2oc2ccccc23)c1	0.4	4.3	1.4	85.4%	
Oc1ccccc1-c1cc(-c2cccc(Cl)c2)nc2c1oc1ccccc12	0.01	5.2	0.4	84%	Ratio IC50 (HCT-15 [16]): 540; Ratio IC50 (HCT-15 [17]): 60; Ratio IC50 (HCT-15 [18]): 100
Oc1ccccc1-c1cc(-c2ccccc2Cl)nc2c1oc1ccccc12	0.4	2.8	3.9	85.6%	
Oc1cccc(-c2cc(-c3ccccc3Cl)c3oc4ccccc4c3n2)c1	1.4	4.3	0.1	60.2%	
Oc1cccc(-c2cc(-c3ccc(Cl)cc3)c3oc4ccccc4c3n2)c1	> 50	11.1	2	inactive	
Oc1ccc(-c2cc(-c3ccccc3Cl)nc3c2oc2ccccc23)cc1	0.4	3.9	6.1	92.8%	
Oc1cccc(-c2cc(-c3cccc(Cl)c3)c3oc4ccccc4c3n2)c1	5.9	6.4	1.2	35%	
Oc1ccccc1-c1cc(-c2ccc(Cl)cc2)nc2c1oc1ccccc12	> 50	9.5	> 50	86.7%	
COc1cccc2c1C(=O)c1c(O)c3c(c(O)c1C2=O)C[C@@](O)(C(=O)CO)C[C@@H]3O[C@H]1C[C@H](N)[C@H](O)[C@H](C)O1 [DOXORUBICIN HYDROCHLORIDE]	1		0.3		
Oc1ccc(-c2cc(-c3ccccc3Cl)c3oc4ccccc4c3n2)cc1	46.2	15.9	0.8	52.7%	
Oc1cccc(-c2cc(-c3ccccc3Cl)nc3c2oc2ccccc23)c1	1.6	4.4	1.5	82.9%	
Oc1ccc(-c2cc(-c3cccc(Cl)c3)nc3c2oc2ccccc23)cc1	0.2	0.9	1.9	95.4%	
Oc1cccc(-c2cc(-c3ccc(Cl)cc3)nc3c2oc2ccccc23)c1	0.2	5.7	2.1	87.9%	
Oc1ccccc1-c1cc(-c2cccc(Cl)c2)c2oc3ccccc3c2n1	> 50	> 50	> 50	4.7%	
C[C@@H](CN1CC(=O)NC(=O)C1)N1CC(=O)NC(=O)C1 [DEXRAZOXANE]					Activity (HCT-15 [6]): 5.5%; Activity (HCT-15 [10]): inactive
Oc1ccccc1-c1cc(-c2ccc(Cl)cc2)c2oc3ccccc3c2n1	> 50	> 50	> 50	55.8%	
COc1cc(NS(C)(=O)=O)ccc1Nc1c2ccccc2nc2ccccc12					inhibition (Bos taurus [19]): Dose-dependent effect
Oc1ccccc1-c1cc(-c2ccccc2Cl)c2oc3ccccc3c2n1	0.3	10.9	3	58.2%	
Cc1c2ccncc2c(C)c2c1[nH]c1ccccc12					inhibition [20]: Active
COc1cc([C@@H]2c3cc4c(cc3[C@@H](O[C@@H]3O[C@@H]5CO[C@@H](C)O[C@H]5[C@H](O)[C@H]3O)[C@H]3COC(=O)[C@H]23)OCO4)cc(OC)c1O [ETOPOSIDE]	5.4	9.1	7		Activity (HCT-15 [21]): 46.3%; Activity (HCT-15 [6]): 65.5%; Activity [8]: Active; inhibition [20]: Active; Activity (HCT-15 [10]): Active; inhibition [11]: 60.9%; inhibition [12]: 36.1%
CC[C@@]1(O)C(=O)OCc2c1cc1n(c2=O)Cc2cc3ccccc3nc2-1 [CAMPTOTHECIN]	0.6	0.09	2.1		inhibition [11]: 80.5%; inhibition [12]: 74.6%
